Molecules are shown by their SMILES.

From ChEMBL document CHEMBL1146564, “Absolute configuration of sesquiterpenes from Crossopetalum tonduzii and their inhibitory effects on Epstein-Barr virus early antigen activation in Raji cells” (J Nat Prod, 2003) come the findings set out here.

Assay type in all cases: cell-based
Data set [1] is described as follows: Cytotoxicity against human Raji cells assessed as cell viability at 100 molar ratio/TPA after 48 hrs. As to conditions: read-out: Activity. The method in brief:
(§1)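 Raji cells (EBV genome-carrying Burkitt's lymphoma lymphoblastoid line) in RPMI-1640 were incubated 48 h at 37 °C with n-butyric acid (4 mmol), TPA (32 pmol = 20 ng/mL) and test compound at 10, 100, 500 or 1000 mol ratio to TPA (0.32, 3.2, 16, 32 nmol). Viability is given as percentage of Raji cells.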

In data set [2] the test system is Raji. In words: Inhibition of 12-O-tetradecanoylphorbol-13-acetate-induced EBV-early antigen activation in human Raji cells at 100 molar ratio after 48 hrs relative to TPA. Also noted: scale not given: the % may be the effect or the level left. As to conditions: human gammaherpesvirus 4. The procedure, abridged: (§2)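 EBV-EA induction in Raji cells (RPMI-1640). Cells were held 48 h at 37 °C with n-butyric acid (4 mmol), TPA (32 pmol = 20 ng/mL) and compound at 10–1000 mol ratio/TPA (0.32–32 nmol). EA-positive cells were detected on smears by indirect immunofluorescence. Induction is expressed as percentage relative to the TPA-only positive control. β-Carotene served as reference.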

The test system of data set [3] is Raji. In words: Inhibition of 12-O-tetradecanoylphorbol-13-acetate-induced EBV-early antigen activation in human Raji cells at 500 molar ratio after 48 hrs relative to TPA. More on the design: scale not given: the % may be the effect or the level left. The note with it: human gammaherpesvirus 4. The method in brief: as §2
Data set [4] has as its system Raji. In words: Inhibition of 12-O-tetradecanoylphorbol-13-acetate-induced EBV-early antigen activation in human Raji cells at 10 molar ratio after 48 hrs relative to TPA. More on the design: scale not given: the % may be the effect or the level left. The note with it: human gammaherpesvirus 4. The procedure, abridged: as §2
The nature of data set [5]: Cytotoxicity against human Raji cells assessed as cell viability at 500 molar ratio/TPA after 48 hrs. As to conditions: read-out: Activity. The procedure, abridged: as §1
Data set [6] relates to Raji. Briefly: Inhibition of 12-O-tetradecanoylphorbol-13-acetate-induced EBV-early antigen activation in human Raji cells at 1000 molar ratio after 48 hrs relative to TPA. The note with it: human gammaherpesvirus 4. More on the design: scale not given: the % may be the effect or the level left. The method in brief: as §2
Data set [7] is described as follows: Cytotoxicity against human Raji cells assessed as cell viability at 1000 molar ratio/TPA after 48 hrs. The note with it: read-out: Activity. The procedure, abridged: as §1
Data set [8] in a line: Cytotoxicity against human Raji cells assessed as cell viability at 10 molar ratio/TPA after 48 hrs. As to conditions: read-out: Activity. The method in brief:
as §1

On to `CCC(C)C(=O)OC[C@]12[C@H](OC(=O)c3ccccc3)[C@@H](OC(C)=O)[C@@H]3[C@@H](OC(C)=O)[C@]1(OC3(C)C)[C@@](C)(O)C[C@H](O)[C@@H]2OC(C)=O` (stereo not given in full), for which, in data set [1], the viability at 48 h, 100 molar ratio/TPA is greater than 80%. Further, the Activity in the data set with Raji [2] turned out to be 73.7%; with Raji [3] it was 31.2%; with Raji [4], 90.5%; in the data set on Raji [6], 0%. Also, the viability at 48 h, 500 molar ratio/TPA in data set [5] is greater than 80%. For the same compound, in data set [7], the viability at 48 h, 1000 molar ratio/TPA was determined as 60%. Besides, in data set [8], the viability at 48 h, 10 molar ratio/TPA was greater than 80%.

With `CC1=C(/C=C/C(C)=C/C=C/C(C)=C/C=C/C=C(C)/C=C/C=C(C)/C=C/C2=C(C)CCCC2(C)C)C(C)(C)CCC1` [BETA CAROTENE], in data set [1], the viability at 48 h, 100 molar ratio/TPA was 100%. Also, the Activity amounted to 100% with Raji [4] and 8.6% in the data set on Raji [6]. For the same compound, the viability at 48 h, 500 molar ratio/TPA in data set [5] was 80%. In data set [8], the viability at 48 h, 10 molar ratio/TPA was 100%.

`CCC(C)C(=O)OC[C@]12[C@H](OC(=O)c3ccccc3)[C@@H](O)[C@@H]3[C@@H](O)[C@]1(OC3(C)C)[C@@](C)(O)C[C@H](OC(C)=O)[C@@H]2OC(C)=O` (stereo not given in full): the viability at 48 h, 100 molar ratio/TPA in data set [1] was greater than 80%. Besides, the Activity was 74% in the data set with Raji [2], 32.7% with Raji [3], 90.1% with Raji [4] and 0% in the data set on Raji [6]. For the same compound, in data set [5], the viability at 48 h, 500 molar ratio/TPA is greater than 80%. For the same compound, the viability at 48 h, 1000 molar ratio/TPA in data set [7] was 60%. Also, the viability at 48 h, 10 molar ratio/TPA in data set [8] is greater than 80%.

Consider `CCC(C)C(=O)OC[C@]12[C@H](OC(=O)c3ccccc3)[C@@H](OC(C)=O)[C@@H]3[C@@H](OC(C)=O)[C@]1(OC3(C)C)[C@@](C)(O)C[C@H](OC(C)=O)[C@@H]2OC(C)=O` (stereo not given in full), for which the viability at 48 h, 100 molar ratio/TPA in data set [1] is greater than 80%. Moreover, the Activity in the data set with Raji [2] worked out at 79.2%; in the data set on Raji [3], 22%; in the data set on Raji [4], 96.7%; in the data set with Raji [6], 0%. Besides, the viability at 48 h, 500 molar ratio/TPA in data set [5] was greater than 80%. In data set [7], the viability at 48 h, 1000 molar ratio/TPA stood at 70%. Also, the viability at 48 h, 10 molar ratio/TPA in data set [8] was greater than 80%.

Regarding `CCC(C)C(=O)OC[C@]12[C@H](OC(=O)c3ccccc3)[C@@H](OC(C)=O)[C@@H]3[C@@H](O)[C@]1(OC3(C)C)[C@@](C)(O)C[C@H](OC(C)=O)[C@@H]2OC(C)=O` (stereo not given in full), the viability at 48 h, 100 molar ratio/TPA in data set [1] was greater than 80%. Further, the Activity in the data set with Raji [2] was 77.4%; in the data set with Raji [3], 21.8%; with Raji [4], 94.1%; with Raji [6], 0%. In addition, the viability at 48 h, 500 molar ratio/TPA in data set [5] is greater than 80%. For the same compound, the viability at 48 h, 1000 molar ratio/TPA in data set [7] was found to be 70%. For the same compound, the viability at 48 h, 10 molar ratio/TPA in data set [8] was greater than 80%.

Turning to `CCC(C)C(=O)OC[C@]12[C@H](OC(=O)c3ccccc3)[C@@H](OC(C)=O)[C@@H]3[C@@H](OC(C)=O)[C@]1(OC3(C)C)[C@@](C)(O)C[C@H](OC(=O)c1ccccc1)[C@@H]2OC(C)=O` (stereo not given in full), the viability at 48 h, 100 molar ratio/TPA in data set [1] is greater than 80%. Besides, the Activity with Raji [2] was 75.9%; in the data set on Raji [3], 33.8%; in the data set with Raji [4] it was 96%; in the data set with Raji [6], 4.6%. The viability at 48 h, 500 molar ratio/TPA in data set [5] was greater than 80%. The viability at 48 h, 1000 molar ratio/TPA in data set [7] turned out to be 60%. Moreover, in data set [8], the viability at 48 h, 10 molar ratio/TPA was greater than 80%.
